ChEMBL document CHEMBL3108738, “The chemical and biological potential of C ring modified triterpenoids” (Eur J Med Chem, 2014)
Activity calls are given as the source filed them. The rule behind the calls is not given here.

Columns and labels:
[1] = test system: A2780; assay: Induction of apoptosis in human A2780 cells assessed as necrotic cells at 30 uM after 24 hrs by annexin V/propidium iodide staining-based FACS analysis (reference value: 6.37%); format: functional
[2] = test system: A2780; assay: Induction of apoptosis in human A2780 cells assessed as vital cells at 30 uM after 24 hrs by annexin V/propidium iodide staining-based FACS analysis (reference value: 82.15%); format: functional
[3] = test system: A2780; assay: Induction of apoptosis in human A2780 cells assessed as secondary necrotic cells at 30 uM after 24 hrs by annexin V/propidium iodide staining-based FACS analysis (reference value: 9.71%); format: functional
[4] = test system: A2780; assay: Induction of apoptosis in human A2780 cells assessed as necrotic cells at 30 uM after 24 hrs by annexin V/propidium iodide staining-based FACS analysis (reference value: 1.78%); format: functional
[5] = test system: A2780; assay: Cell cycle arrest in human A2780 cells assessed as accumulation at G0/G1 phase at 30 uM by propidium iodide staining-based FACS analysis; format: functional
[6] = test system: A2780; assay: Cell cycle arrest in human A2780 cells assessed as accumulation at S phase at 30 uM by propidium iodide staining-based FACS analysis (reference value: 32.439 %); format: functional
[7] = test system: A2780; assay: Cell cycle arrest in human A2780 cells assessed as accumulation at G2 phase at 30 uM by propidium iodide staining-based FACS analysis (reference value: 15.721 %); format: functional
[8] = test system: A2780; assay: Cell cycle arrest in human A2780 cells assessed as accumulation at G1 phase at 30 uM by propidium iodide staining-based FACS analysis (reference value: 51.839 %); format: functional
[9] = test system: NIH3T3; assay: Cytotoxicity against mouse NIH/3T3 cells after 96 hrs by SRB assay; format: ADME, cell-based; conditions: NIH3T3, 96 h
[10] = test system: MCF7; assay: Cytotoxicity against human MCF7 cells after 96 hrs by SRB assay; format: functional, cell-based; conditions: MCF7, 96 h
[11] = test system: A549; assay: Cytotoxicity against human A549 cells after 96 hrs by SRB assay; format: functional, cell-based; conditions: A549, 96 h
[12] = test system: HT-29; assay: Cytotoxicity against human HT-29 cells after 96 hrs by SRB assay; format: functional, cell-based; conditions: HT-29, 96 h
[13] = test system: A2780; assay: Cytotoxicity against human A2780 cells after 96 hrs by SRB assay; format: functional, cell-based; conditions: A2780, 96 h
[14] = test system: 8505C; assay: cells; format: functional, cell-based; conditions: Homo sapiens, 96 h
[15] = Cytotoxicity against human 518A2 cells after 96 hrs by SRB assay; format: functional, cell-based; conditions: 518A2, 96 h
[16] = test system: A2780; assay: Induction of apoptosis in human A2780 cells at 30 uM after 24 hrs by annexin V/propidium iodide staining-based FACS analysis; format: functional
[17] = test system: A2780; assay: Induction of apoptosis in human A2780 cells assessed as DNA ladder formation at 30 uM after 24 hrs by electrophoresis; format: functional, cell-based
Procedure, shortened: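 A2780 cells were exposed to 30 µM compound for 24 h. Floating (dead) cells were collected and washed with PBS, and DNA fragmentation was examined by gel laddering alongside an untreated control.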

[18] = test system: A2780; assay: Cell cycle arrest in human A2780 cells assessed as reduction of G2/M phase at 30 uM by propidium iodide staining-based FACS analysis; format: functional

In the case of `COC(=O)[C@]12CCC(C)(C)C[C@H]1[C@H]1C(=O)C[C@@H]3[C@@]4(C)CC[C@H](OC(C)=O)C(C)(C)[C@@H]4CC[C@@]3(C)[C@]1(C)CC2`, the Activity [1] is reported as 11%, the Activity [2] is reported as 75.08% and the Activity [3] is reported as 12.96%. For the same compound, the Activity [4] was 0.96%, the Activity [5] was less than 20% and the Activity [6] was 24.431%. It also gave an Activity [7] of 14.004%, an Activity [8] of 61.565% and an IC50 [9] of 28.2 µM. It also gave an IC50 [10] greater than 30 µM, an IC50 [11] greater than 30 µM and an IC50 [12] of 46.8 µM. The IC50 [13] was greater than 30 µM, the IC50 [14] was 31.1 µM and the IC50 [15] was 40.8 µM.

With `CC(=O)O[C@H]1CC[C@]2(C)[C@H]3C(=O)C(O)=C4[C@@H]5CC(C)(C)CC[C@]5(C(=O)OCc5ccccc5)CC[C@@]4(C)[C@]3(C)CC[C@H]2C1(C)C` the Activity [1] was 12.83%, the Activity [2] was 72.96% and the Activity [3] was 12.64%. For the same compound, the Activity [4] was 1.55%, the Activity [5] was less than 20% and the Activity [6] was 22.262%. The Activity [7] was 15.469%, the Activity [8] was 62.269% and the IC50 [9] was greater than 60 µM. For the same compound, the IC50 [10] was greater than 60 µM, the IC50 [11] was greater than 60 µM and the IC50 [12] was greater than 60 µM. The IC50 [13] was 8.2 µM, the IC50 [14] was 16.4 µM and the IC50 [15] was greater than 60 µM.

Work on `COC(=O)[C@]12CCC(C)(C)C[C@H]1C1=C(O)C(=O)[C@@H]3[C@@]4(C)CC[C@H](OC(C)=O)C(C)(C)[C@@H]4CC[C@@]3(C)[C@]1(C)CC2` yielded an Activity [1] of 24.67%, an Activity [2] of 57.12% and an Activity [3] of 16.21%. The Activity [4] was 2%, the Activity [16] was “Active” and the Activity [17] was “Active”. The Activity [18] was “Active”, the Activity [6] was 42.682% and the Activity [7] was 7.345%. The Activity [8] was 49.973%, the IC50 [9] was 12.5 µM and the IC50 [10] was 9.4 µM. It also gave an IC50 [11] of 8.2 µM, an IC50 [12] of 13.5 µM and an IC50 [13] of 4 µM. It also gave an IC50 [14] of 8.4 µM and an IC50 [15] of 7.7 µM.
